Xi reactivation: reactivates the inactive X chromosome in mouse fibroblasts; activation, % at 7.58 µM; actives 0.055% (n = 360,000); XiGFP mouse fibroblasts, % GFP-positive cells imaging, 3 d; cells co-treated with 5-aza-dC sensitizer; scaled so ellipticine positive control = 100%;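 active = mean normalized replicate activation at least 10% and every replicate at or above 10%; inconclusive = only one of the two criteria met; inactive = mean below 10% and not all replicates reach 10%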
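Assay system: SV40-immortalized XiGFP fibroblast cells, line 68-5-11; buffer or medium: DMEM plus 5-aza-dC sensitizer; compound: one concentration, pinned; timing: compounds 3 days, fix/stain 15 min at room temperature; benchmarks: positive control ellipticine, 6 µM final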
PGC1a acetyl inh: lowers PGC1a acetylation signal in U2OS cells. AlphaScreen anti-acetyl-lysine; with virally co-expressed GCN5 acetyltransferase. AID 651687. actives 0.17% (n = 350,000). inhibition, % at 15.6 µM;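 active = every replicate shows inhibition of at least 40%; inconclusive = mean inhibition at least 40% but some replicate below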
PAX8 reporter: PAX8 transcriptional activity inhibition; actives 1.2% (n = 360,000); inhibition, % at 12.6 µM; RMG-I TPO-luciferase reporter, SteadyGlo, 24 h; AID 652154;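 active = mean replicate inhibition at least 60% with every replicate also reaching 60%; inconclusive = only one of the two criteria is met; inactive = mean below 60% and not all replicates reaching 60%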;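 note: luciferase light reporting Pax8 driven TPO promoter activity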
GSIS activator: primary screen for activators of insulin secretion dependent on glucose, INS-1E cells, GLuc reporter luminescence; AID 743287; activation, % at 16.6 µM; actives 0.61% (n = 370,000); INS-1E GLuc reporter insulin secretion, 2-3 h;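 active = lowest replicate activation of at least 40%, so every replicate reaches that level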
MLL AF4-AF9 inh: blocks AF4 peptide binding to human AF9; P42568; AlphaScreen, biotin-AF4 peptide binding to FLAG-AF9; inhibition, % at 10 µM; actives 0.47% (n = 350,000); AID 651704;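 active = every replicate reaching a set inhibition limit, whatever the replicate mean, cut at about 25% in these data; inconclusive = mean inhibition reaches that limit but some replicates miss it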
Target sequence (P42568 whole entry, looked up): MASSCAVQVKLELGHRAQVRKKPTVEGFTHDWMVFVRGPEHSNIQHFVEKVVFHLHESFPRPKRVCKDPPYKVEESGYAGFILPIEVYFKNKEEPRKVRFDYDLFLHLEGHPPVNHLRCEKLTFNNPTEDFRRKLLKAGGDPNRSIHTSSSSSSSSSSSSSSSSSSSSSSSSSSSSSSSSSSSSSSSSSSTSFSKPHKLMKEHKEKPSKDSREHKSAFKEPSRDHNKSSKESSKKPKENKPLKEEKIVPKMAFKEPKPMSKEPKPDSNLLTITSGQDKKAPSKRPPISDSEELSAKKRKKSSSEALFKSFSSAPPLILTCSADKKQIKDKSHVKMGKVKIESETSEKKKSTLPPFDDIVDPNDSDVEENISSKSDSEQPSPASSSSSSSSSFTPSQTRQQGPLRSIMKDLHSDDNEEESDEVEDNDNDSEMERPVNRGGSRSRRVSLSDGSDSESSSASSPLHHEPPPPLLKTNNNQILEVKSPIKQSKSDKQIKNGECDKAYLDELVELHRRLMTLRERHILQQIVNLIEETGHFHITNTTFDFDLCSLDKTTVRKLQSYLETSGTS
EWS-Fli inh: inhibitors of EWS/Fli oncoprotein transcriptional activity; A673 NR0B1-luciferase reporter, viability-normalised; inhibition, % at 12.6 µM; actives 0.67% (n = 350,000); AID 651661;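 active = mean inhibition of at least 50% after viability correction, with every replicate also passing that limit; inconclusive = mean reaches 50% but only one of two replicates passes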;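 note: firefly luciferase signal divided by Alamar Blue viability fluorescence both relative to DMSO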
Each line names hits and unclear results; the compound was inactive in the other large screens. Only some compounds are listed: those with a hit (about 2.1% of all), similar ones and a draw of the others.

O=C(N/N=C/c1cc2c3c(c1O)CCCN3CCC2)c1ccccc1O	PAX8 reporter 62.3 (no result: PGC1a acetyl inh)
C[C@@H]1CN([C@@H](C)CO)C(=O)c2cc(C3=CCCCC3)cnc2O[C@H]1CN(C)Cc1ccccc1F	none
CCN1CCN(Cc2ccc(NC(=O)c3ccc(C)c(NC(=O)c4cncc(-c5cccs5)c4)c3)cc2C(F)(F)F)CC1	PGC1a acetyl inh 69 (no result: Xi reactivation, PAX8 reporter, GSIS activator, MLL AF4-AF9 inh, EWS-Fli inh)
C[C@H]1CN(C)C(=O)Cc2ccccc2O[C@@H]1CN(C)S(C)(=O)=O	none (no result: PGC1a acetyl inh, PAX8 reporter, MLL AF4-AF9 inh, EWS-Fli inh)
COc1cccc(-n2nc(C#N)c(Cl)cc2=O)c1	PAX8 reporter 98, EWS-Fli inh 58
COc1ccc2c(c1)[C@H]1[C@H](CO2)[C@H](c2ccccc2)[C@]2(C)C(=O)Nc3cc(C)ccc3C(=O)N12	none (no result: GSIS activator)
C[C@@H]1CN([C@@H](C)CO)C(=O)Cc2cc(NC(=O)NC3CCCCC3)ccc2O[C@H]1CN(C)CC1CCCCC1	PAX8 reporter 67
O=C(CCN1CCCCC1)NCC[C@@H]1CC[C@H](NS(=O)(=O)c2cccc(F)c2)[C@H](CO)O1	none
O=C1NNC(c2ccccc2)=N/C1=C\c1ccco1	none
O=C(c1ccco1)N1CCN(C2CN(Cc3ccccc3)S(=O)(=O)C2)CC1 (centres undefined)	GSIS activator 47.2
COc1ccccc1C(=O)Nc1ccc2c(c1)nc(CCNC(=O)c1ccccc1)n2C	EWS-Fli inh 65 (no result: GSIS activator)
O=C(C[C@@H]1CC[C@H](NC(=O)Nc2ccc(C(F)(F)F)cc2)[C@H](CO)O1)NCc1ccccn1	none
CN(C)c1cncc(C(=O)O)c1	GSIS activator 63.2 (no result: PGC1a acetyl inh)
COc1ccc(-n2c3c(c(=O)[nH]c2=O)C(NS(=O)(=O)c2ccc(Cl)cc2)(C(F)(F)F)C(=O)N3)cc1 (centres undefined)	GSIS activator 55.0
COc1cccc(-c2nc(CS(=O)(=O)CC(=O)NCCCN3CC(C)CC(C)C3)c(C)o2)c1 (centres undefined)	PAX8 reporter 118 (no result: PGC1a acetyl inh)
Cc1ccccc1-c1ccc([C@H]2[C@@H](CO)N3CCCCN(C(=O)Nc4ccc(F)cc4)C[C@H]23)cc1	none
Cc1ccc(S(=O)(=O)N(C)C[C@@H]2OCCCC[C@H](C)Oc3ccc(NS(=O)(=O)c4cccs4)cc3C(=O)N([C@@H](C)CO)C[C@H]2C)cc1	none
C[C@@H]1CN([C@H](C)CO)C(=O)c2cc(NC(=O)c3ccncc3)ccc2O[C@@H]1CN(C)S(=O)(=O)c1cccs1	none (no result: PAX8 reporter)
CC(C)CC#Cc1ccc2c(c1)O[C@H](CN(C)Cc1ccc(F)cc1)[C@@H](C)CN([C@H](C)CO)S2(=O)=O	none
CCC(C)c1ccc(NC(=O)c2ccco2)cc1 (centres undefined)	EWS-Fli inh 58
CCOC(=O)c1[nH]c2c(c1C)C(=O)CC(c1ccco1)C2 (centres undefined)	PAX8 reporter 83
CCc1nnc(NC(=O)CSc2nc3cc4c(cc3cc2CC)OCCO4)s1	GSIS activator 49.4 (no result: Xi reactivation, PAX8 reporter, MLL AF4-AF9 inh, EWS-Fli inh)
COc1ccccc1-n1nnnc1SCC(=O)NCC1(N2CCOCC2)CCCCC1	MLL AF4-AF9 inh 26.8
CCc1ccn2cc(-c3ccc4c(c3)OCO4)nc2c1	PAX8 reporter 80, EWS-Fli inh 83
CC(=O)Nc1cccc2c1O[C@@H](CN(C)C(=O)NC(C)C)[C@H](C)CN(C)C2=O	none (no result: PGC1a acetyl inh, PAX8 reporter, MLL AF4-AF9 inh, EWS-Fli inh)
CC(=O)N1[C@@H]2c3ccc(-c4ccccc4)c(=O)n3C[C@@H]2[C@@H](CO)[C@@H]1C(=O)NCc1ccccc1Cl	none (no result: PGC1a acetyl inh)
O=S(=O)(O)c1cc(O)c(N=Nc2ccc(O)cc2O)c2ccccc12	MLL AF4-AF9 inh 34
COc1ccc2c3c([nH]c2c1)[C@H](CO)N(C(=O)NC(C)C)CC31CCN(C(=O)c2cccnc2)CC1	none (no result: PGC1a acetyl inh, PAX8 reporter)
C[C@H](CO)N1C[C@H](C)[C@H](CN(C)Cc2ccccn2)Oc2ncc(C#C[C@@H](C)O)cc2C1=O	none (no result: PAX8 reporter)
CNC[C@H]1Oc2ccc(NC(=O)NC(C)C)cc2C(=O)N(C)C[C@H]1C	none (no result: PGC1a acetyl inh, PAX8 reporter, MLL AF4-AF9 inh, EWS-Fli inh)
COc1ccc(C(CCNCc2ccc(OC(C)C)cc2)c2ccccc2OC)cc1 (centres undefined)	EWS-Fli inh 58
O=C(C[C@H]1C[C@H](C(=O)N2CCOCC2)[C@@]2(CCC3CCCC3)c3[nH]c4cc(-c5ccco5)ccc4c3CCN2C1=O)NCCN1CCOCC1	none
Cc1ccccc1Cn1ccc(NC(=O)c2cc3nc(-c4ccco4)cc(C(F)(F)F)n3n2)n1	GSIS activator 66 (no result: Xi reactivation, PAX8 reporter, MLL AF4-AF9 inh, EWS-Fli inh)
C[C@H]1CN([C@@H](C)CO)C(=O)c2cc(NS(=O)(=O)c3cccs3)ccc2O[C@H]1CN(C)Cc1ccc(C(=O)O)cc1	none (no result: PAX8 reporter)
COc1ccccc1CNC(=O)C[C@H]1C[C@@H]2c3cc(NC(=O)Nc4ccccc4F)ccc3O[C@@H]2[C@@H](CO)O1	none
C[C@@H]1CN([C@@H](C)CO)C(=O)c2cc(NS(C)(=O)=O)ccc2O[C@@H]1CN(C)C(=O)Nc1ccc(C(F)(F)F)cc1	none
CCCNC(=O)N1CC(=O)N2[C@H](CO)[C@@H](c3ccc(C#Cc4ccc(F)cc4)cc3)[C@@H]2C1	none (no result: PAX8 reporter, MLL AF4-AF9 inh, EWS-Fli inh)
CCOc1ccc(-c2nc(CSCC(=O)N3CCN(c4cccc(OC)c4)CC3)c(C)o2)cc1	EWS-Fli inh 87.8
Cc1cccc(NC(=O)Nc2ccccn2)c1C	none
C[C@@H]1CCCCO[C@@H](CN(C)Cc2ccncc2)[C@@H](C)CN([C@H](C)CO)C(=O)c2cc(N(C)C)ccc2O1	none (no result: MLL AF4-AF9 inh)
Cc1cccc(-n2nnnc2SCC(=O)NCC2(N3CCOCC3)CCCCC2)c1C	none (no result: PGC1a acetyl inh)
C[C@@]12C(=O)N(c3ccccc3)C(=O)N1[C@@H]1c3ccccc3OC[C@@H]1[C@H]2c1ccccc1	none (no result: MLL AF4-AF9 inh)
COc1ccc(C(C)(O)c2nc(-c3ccncc3)cs2)cc1 (centres undefined)	EWS-Fli inh 58.9
FC(F)(F)c1cnc(NNC(=S)Nc2ccccc2Cl)c(Cl)c1	PAX8 reporter 74 (no result: PGC1a acetyl inh, MLL AF4-AF9 inh, EWS-Fli inh)
Fc1cccc(Nc2c3c(nc4ccccc24)CCC3)c1	none (no result: PGC1a acetyl inh)
COc1cccc(/C=C2\SC(=S)N(CCCC(=O)N3CCCCC3)C2=O)c1	none (no result: PGC1a acetyl inh)
C[C@@H]1CN([C@H](C)CO)C(=O)c2cc(NC(=O)Nc3ccc4c(c3)OCO4)ccc2O[C@@H](C)CCCCO[C@@H]1CN(C)Cc1ccc(C(F)(F)F)cc1	PAX8 reporter 66
COc1ccc(CN(C)C[C@H]2OCCCC[C@@H](C)Oc3ccc(NC(=O)Nc4cccc5ccccc45)cc3C(=O)N([C@@H](C)CO)C[C@@H]2C)cc1	EWS-Fli inh 80
COc1ccc(NC(=O)Nc2ccc3c(c2)C(=O)N([C@H](C)CO)C[C@H](C)[C@@H](CN(C)Cc2ccc(C(F)(F)F)cc2)OCCCC[C@H](C)O3)cc1	none
CC(C)(C)OC(=O)NCc1ccc(CNC(=O)c2nc[nH]c2C(=O)NCc2ccc(CNC(=O)OC(C)(C)C)cc2)cc1	none
Cc1cccc(N=C2NN=C(c3c(C)[nH]c4ccccc34)CS2)c1	PAX8 reporter 74 (no result: GSIS activator)
CCOC(=O)c1nc(-c2ccccc2)oc1N(C)C	GSIS activator 84 (no result: Xi reactivation, PAX8 reporter, MLL AF4-AF9 inh, EWS-Fli inh)
C[C@H](CO)N1C[C@H](C)[C@H](CN(C)Cc2ccccc2)Oc2ccc(NC(=O)c3ccncc3)cc2C1=O	none (no result: PGC1a acetyl inh)
COc1ccccc1-c1ccc([C@@H]2[C@H]3CN(C(=O)c4ccncc4)CCCCN3[C@H]2CO)cc1	none
O=C(NC1CCCC(C(F)(F)F)C1)c1ccc([N+](=O)[O-])o1 (centres undefined)	PAX8 reporter 76 (no result: PGC1a acetyl inh)

Bioassay records from PubChem.
